Screening results: PubChem, Broad Institute
SIRT5 inh = blocks human SIRT5 desuccinylation of peptide; Q9NXA8; Purified SirT5, succinyl-peptide AMC, trypsin-coupled fluorescence; inhibition, % at 15 µM; actives 1.1% (n = 330,000); AID 652115; in the data active = inhibition above about 15%
Target sequence (Q9NXA8 whole entry, looked up): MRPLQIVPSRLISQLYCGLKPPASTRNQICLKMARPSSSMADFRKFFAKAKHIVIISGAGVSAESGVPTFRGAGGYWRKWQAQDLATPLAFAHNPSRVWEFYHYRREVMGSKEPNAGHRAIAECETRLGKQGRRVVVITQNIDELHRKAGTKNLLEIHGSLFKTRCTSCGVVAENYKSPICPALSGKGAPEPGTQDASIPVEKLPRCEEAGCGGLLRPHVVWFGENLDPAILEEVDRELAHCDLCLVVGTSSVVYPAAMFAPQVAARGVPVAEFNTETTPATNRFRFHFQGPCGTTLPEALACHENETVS
ARNT-TACC3 inh = disruptors of human ARNT/TACC3 interaction; inhibition, % at 9.99 µM; actives 0.66% (n = 390,000); AID 623870; AlphaScreen His-ARNT PAS-B/GST-TACC3 binding, luminescence; TACC3 fragment carries E629A point mutation;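 active = mean inhibition of replicates at least 50% and at least half of replicates each reaching 50%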;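 also: 0% = complete ARNT plus TACC3 wells and 100% = ARNT alone without TACC3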
FGF22 binding = shifts melting point of recombinant human FGF22 | actives 1.5% (n = 340,000) | recombinant FGF22 thermal shift, SYPRO orange fluorescence; percent of sucrose octasulfate shift, DMSO zero | Q9HCT0 | activity (Tm shift, normalised), % at 9.99 µM;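 active = mean Tm shift, scaled 0 neutral to 100 positive control, at about 1.3% or above, every replicate too, limit read from the data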
Target sequence (Q9HCT0 whole entry, looked up): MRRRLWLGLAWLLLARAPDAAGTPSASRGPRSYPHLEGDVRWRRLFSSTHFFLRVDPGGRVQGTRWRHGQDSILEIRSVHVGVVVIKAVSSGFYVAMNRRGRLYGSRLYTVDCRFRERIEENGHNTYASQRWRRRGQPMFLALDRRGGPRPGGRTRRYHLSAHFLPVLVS
DENV2 CPE rescue = protects cells from dengue virus 2 cytopathic effect; DENV2-infected cells, cytopathic effect rescue, plate reader; CPE inhibition, % at 9.99 µM; actives 1.7% (n = 350,000); AID 651640; in the data active = CPE inhibition above about 20%, passing the limit was not always enough; tested in BHK-21 cells;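 also: 0% = median of neutral control wells and 100% = median of positive control wells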
XiGFP reactiv = reactivates the inactive X chromosome in mouse fibroblasts. activation, % at 7.58 µM. actives 0.055% (n = 360,000). AID 743238. XiGFP mouse fibroblasts, % GFP-positive cells imaging, 3 d; cells co-treated with 5-aza-dC sensitizer; scaled so ellipticine positive control = 100%;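 active = mean normalized replicate activation at least 10% and every replicate at or above 10%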;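 also: 0% = median of on-plate neutral control wells and 100% = ellipticine 6 µM median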
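Assay system – SV40-immortalized XiGFP fibroblast cells, line 68-5-11 · Buffer or medium – DMEM supplemented with 5-aza-dC as sensitizing agent · Dosing – one concentration, pinned · Benchmarks – positive control ellipticine, 6 µM final · Times – 3 days compound exposure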
FN deposit inh = fibronectin deposition inhibition | AH1F fibroblasts, Alexa488-fibronectin deposition fluorescence, overnight | inhibition, % at 12.6 µM | actives 0.086% (n = 350,000);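 active = mean inhibition across replicates of 30% or more, regardless of how many single replicates reach that level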;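 also: positive control wells lacked labelled fibronectin entirely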
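Material: AH1F fibroblast monolayer depositing Alexa488-labelled fibronectin into matrix / Amount: 10000 AH1F cells per well / Signal: fluorescence 485/525 nm / Medium: DMEM, 2% serum / Compound: single dose, pinned / Incubation: 1 h cell adhesion before compound, then overnight fibronectin incubation / Reagent: Alexa488-FN, 24 nM final / Read-out: inhibition of fibronectin deposition signal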
The depositor's hits bear a star; · = no result shown. This is a sample that favours compounds with a hit; in the whole collection about 3.8% have one here.

SMILES	SIRT5 inh	ARNT-TACC3 inh	FGF22 binding	DENV2 CPE rescue	XiGFP reactiv	FN deposit inh
CNC[C@@H]1Oc2ccc(NC(=O)Nc3ccc(F)cc3)cc2CC(=O)N([C@@H](C)CO)C[C@H]1C	-5.9	-2.9	-0.1	2.3	-0.1	-2.2
C[C@@H]1CCCCO[C@@H](CN(C)Cc2ccc(C(F)(F)F)cc2)[C@@H](C)CN([C@@H](C)CO)C(=O)c2cc(NC(=O)CCC(F)(F)F)ccc2O1	8.1	-5.0	-0.2	-2.5	-1.1	·
COC(=O)c1sccc1NC(=O)CSCCc1ccncc1	-0.3	0.8	43.4*	-1.7	0.3	-2.3
O=C(N/N=C/c1ccccn1)c1cc(C2CC2)[nH]n1	·	48.3*	0.2	-1.9	0.3	4.1
CC(O)(Cc1cccnc1)c1cccs1 (stereo not given)	-4.4	-1.5	-0.4	77.0*	0.0	·
O=C(N[C@@H]1CC[C@H](CCn2cc(C3(O)CCCC3)nn2)O[C@@H]1CO)c1ccccc1F	3.4	-15.9	0.0	5.0	-0.2	-12.3
CCCNC(=O)N1C[C@@H](C)[C@H](OC)CN(C)C(=O)c2cc(NS(=O)(=O)CC(F)(F)F)ccc2OC[C@@H]1C	-7.2	-19.4	0.5	60.2*	0.1	·
CCOP(=O)(OCC)c1nc(-c2ccccc2Cl)oc1N1CCOCC1	2.2	-2.2	44.5*	3.9	0.0	-9.5
COc1ccc(S(=O)(=O)N(C)C[C@@H]2OCCCC[C@H](C)Oc3ccc(NC(=O)NC(C)C)cc3C(=O)N([C@@H](C)CO)C[C@H]2C)cc1	-1.6	-0.5	-0.3	49.2*	0.2	·
O=C1CNC[C@@H]2[C@@H](c3ccc(C4=CCCC4)cc3)[C@@H](CO)N12	-1.0	·	·	-7.7	0.0	-0.9
Cc1noc(C)c1NC(=O)N1C[C@@H](O)COC[C@@H]2O[C@H](CC(=O)NCC3CCCCC3)CC[C@H]21	1.6	-1.5	0.0	5.3	0.1	-2.5
COc1ccc(CCNc2nc(-c3ccccn3)cs2)cc1OC	2.6	64.8*	-0.3	-6.8	0.0	-4.6
Cc1noc(C)c1NC(=O)N[C@H]1CC[C@H](CCNC(=O)C2CCCC2)O[C@@H]1CO	1.9	-8.6	-0.1	20.3*	0.3	2.0
Cc1cccc(N2CCCC2=Nc2ccc(Br)cc2C#N)c1	·	-0.1	·	·	·	5.8
N#CC1(NC(=O)CSc2nc3ccccc3o2)CCCCC1	-4.8	-5.2	-0.2	-8.1	0.0	1.6
CC(=O)C1=C(O)C(=O)N(CCc2ccccc2)C1c1ccccc1[N+](=O)[O-] (stereo not given)	5.8	-6.1	-0.3	30.5*	-0.1	-9.9
Cc1ccc(S(=O)(=O)Nc2ccc3c(c2)CC(=O)N([C@H](C)CO)C[C@H](C)[C@@H](CN(C)Cc2ccc(Oc4ccccc4)cc2)O3)cc1	-0.3	-0.5	-0.2	-24.5	0.2	·
CS(=O)(=O)N1N=C(c2ccco2)CC1c1ccc(Br)cc1 (stereo not given)	-4.0	-0.1	43.5*	16.7	0.0	2.6
COc1ccccc1C(=O)COC(=O)CCCN=C1NS(=O)(=O)c2ccccc21	-1.3	·	-0.4	-2.5	0.0	3.6
COc1ccc(S(=O)(=O)N(C)C[C@H]2Oc3c(NC(=O)CCCCCC(=O)Nc4ccccc4N)cccc3C(=O)N([C@H](C)CO)C[C@@H]2C)cc1	-2.6	·	-0.4	4.4	0.3	·
CCC(=O)c1cn(CC(=O)Nc2cccc(C)c2)c2ccccc12	0.4	-2.7	0.1	69.1*	0.0	-5.0
O=C1S/C(=C\C=C\c2ccco2)C(=O)N1c1ccc(O)cc1	4.9	6.9	·	1.0	0.4	-1.9
CC(=O)N1CCn2c3c(c4cc(C)ccc42)CCCC31 (stereo not given)	-2.0	8.3	43.4*	3.6	0.4	-7.9
CCCn1c(SCC(=O)NC2CCCCC2)nnc1-c1ccccn1	4.3	18.2	-0.1	·	0.1	-6.8
O=C(NCc1ccccc1F)[C@H]1N[C@H]2c3ccc(-c4ccccc4F)c(=O)n3C[C@H]2[C@@H]1CO	1.8	·	-0.5	82.3*	0.2	·
SMILES	SIRT5 inh	ARNT-TACC3 inh	FGF22 binding	DENV2 CPE rescue	XiGFP reactiv	FN deposit inh
CCCNC(=O)N1[C@H](CO)[C@H](c2ccccc2)[C@H]1CNC(=O)C1CCCC1	-5.4	·	·	-7.6	0.1	-8.2
CC(C)NC(=O)Nc1ccc2c(c1)C(=O)N([C@H](C)CO)C[C@H](C)[C@@H](CN(C)C(=O)Nc1ccccc1)OCCCC[C@@H](C)O2	-0.4	-7.0	0.2	11.4	0.9	-11.2
CCOc1ncccc1C(=O)Nc1ccc(F)c(F)c1	-2.4	-4.0	43.5*	-4.0	0.4	1.0
O=C(Cc1ccccn1)N1CC(=O)N2[C@H](CO)[C@H](c3ccc(C#CC4CCCC4)cc3)[C@H]2C1	0.2	·	·	-7.6	0.1	-13.2
CC(CC(=O)O)CC(=O)Nc1cccc([N+](=O)[O-])c1 (stereo not given)	-0.7	-1.1	43.1*	0.7	0.0	-4.3
CC(=O)Nc1ccc2c(c1)CC(=O)N(C)C[C@H](C)[C@@H](CN(C)C(=O)OC(C)(C)C)O2	·	·	·	·	0.3	-14.9
O=C(Nc1ccc(C(F)(F)F)cc1)N[C@H]1CC[C@@H](CC(=O)N2CCCCC2)O[C@H]1CO	·	·	0.0	-0.5	-0.1	-7.7
CCOC(=O)c1csc(NC(=O)c2ccccc2)n1	0.0	2.3	0.2	8.7	0.1	-9.4
Cc1ccc(S(=O)(=O)N(C)C[C@@H]2OCCCC[C@@H](C)Oc3ccc(NC(=O)Nc4ccc(C(F)(F)F)cc4)cc3C(=O)N([C@H](C)CO)C[C@@H]2C)cc1	·	2.2	0.2	-13.0	0.4	-0.6
CC1CCCC(NC(=O)COC(=O)[C@@H](NC(=O)c2ccco2)C(C)C)C1C (stereo not given in full)	0.8	-5.6	44.5*	4.6	0.0	3.6
COc1cc(OC)cc(-c2c(C#Cc3ccsc3)c3cc(-c4cc(OC)c(OC)c(OC)c4)ccc3n2C)c1	·	-3.3	0.1	37.9*	0.0	-1.8
COC(=O)CNC(=O)COC(=O)/C=C/c1cccs1	1.1	-3.5	0.1	16.3	-0.1	-2.7
C[C@@H]1CN([C@H](C)CO)C(=O)Cc2cc(NS(=O)(=O)c3ccc(Cl)cc3)ccc2O[C@H]1CN(C)Cc1ccc(Cl)c(Cl)c1	14.7	1.3	0.1	12.8	-0.5	·
O=C1OC(c2ccc(O)cc2)(c2ccc(O)cc2)c2ccccc21	-1.3	-2.6	-0.2	6.2	0.0	-9.6
